The results in this text go back to ChEMBL document CHEMBL1158959, “Antitumor agents, 119. Kansuiphorins A and B, two novel antileukemic diterpene esters from Euphorbia kansui” (J Nat Prod, 1991).

Test [1] has as its system P388. Briefly: In vivo antileukemic activity in mouse P388 cells at 0.5 mg/kg relative to control. It is filed as functional. In short, it runs like this:
(§1)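 In vivo P-388 lymphocytic leukemia model run by standard National Cancer Institute procedures; activity is reported as T/C (%), treated relative to control.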

In the next test the test system is A704. The test is described as follows: Cytotoxicity against human A704 cells. It is filed as functional, cell-based.
In test [2] the test system is P388. The test is described as follows: Cytotoxicity against adriamycin-resistant mouse P388 cells. It is filed as functional, cell-based.
For test [3], the system named is P388. The test is described as follows: In vivo antileukemic activity in mouse P388 cells at 0.1 mg/kg relative to control. It is filed as functional. In short, it runs like this:
as §1

The test system of another test is NCI-H69. Briefly: Cytotoxicity against human H69 cells. It is filed as functional, cell-based.
The next test has as its system HOP-62. The test is described as follows: Cytotoxicity against human HOP62 cells. The test is classed as functional, cell-based.
Another test relates to A498. The test is described as follows: Cytotoxicity against human A498 cells. The test is classed as functional, cell-based.
The subject of the next test is K562. Briefly: Cytotoxicity against human K562 cells. The test is classed as functional, cell-based.
The next test relates to SK-MEL-2. The test is described as follows: Cytotoxicity against human SK-MEL-2 cells. The test is classed as functional, cell-based.
In the next test the test system is OVCAR-5. The test is described as follows: Cytotoxicity against human OVCAR5 cells. The test is classed as functional, cell-based.
The test system of a further test is MOLT-4. Briefly: Cytotoxicity against human MOLT4 cells. The test is classed as functional, cell-based.
Another test deals with OVCAR-8. Briefly: Cytotoxicity against human OVCAR8 cells. It is filed as functional, cell-based.
Another test concerns HCC 2998. Briefly: Cytotoxicity against human HCC2998 cells. It is filed as functional, cell-based.
The subject of a further test is SK-MEL-5. Briefly: Cytotoxicity against human SK-MEL-5 cells. The test is classed as functional, cell-based.
The test system of a further test is RPMI-7951. The test is described as follows: Cytotoxicity against human RPMI7951 cells. The test is classed as functional, cell-based.
The test system of a further test is HL-60(TB). The test is described as follows: Cytotoxicity against human HL-60(TB) cells. The test is classed as functional, cell-based.
The next test relates to SN12K1. Briefly: Cytotoxicity against human SN12K1 cells. It is filed as functional, cell-based.
For the next test, the system named is MCF7. The test is described as follows: Cytotoxicity against human MCF7 cells. It is filed as functional, cell-based.
The test system of a further test is NCI-H82. Briefly: Cytotoxicity against human H82 cells. The test is classed as functional, cell-based.
The next test deals with Malme-3M. Briefly: Cytotoxicity against human MALME-3M cells. The test is classed as functional, cell-based.
The subject of the next test is SNB-75. The test is described as follows: Cytotoxicity against human SNB75 cells. The test is classed as functional, cell-based.
For another test, the system named is NCI-H146. Briefly: Cytotoxicity against human NCI-H146 cells. The test is classed as functional, cell-based.
For the next test, the system named is SNB44. The test is described as follows: Cytotoxicity against human SNB44 cells. It is filed as functional, cell-based.
Another test concerns NCI/ADR-RES. Briefly: Cytotoxicity against human MCF7/ADR cells. The test is classed as functional, cell-based.
The next test deals with UO-31. Briefly: Cytotoxicity against human UO31 cells. It is filed as functional, cell-based.
A further test concerns NCI-H524. Briefly: Cytotoxicity against human NCI-H524 cells. The test is classed as functional, cell-based.
In another test the test system is H125. The test is described as follows: Cytotoxicity against human H125 cells. The test is classed as functional, cell-based.
The subject of the next test is SNB-19. Briefly: Cytotoxicity against human SNB19 cells. It is filed as functional, cell-based.
Another test relates to NCI-H23. Briefly: Cytotoxicity against human H23 cells. It is filed as functional, cell-based.
Test [4] can be described thus: Cytotoxicity against human NCI-H322 cells. The test is classed as functional, cell-based.
The next test concerns EKVX. Briefly: Cytotoxicity against human EKVX cells. The test is classed as functional, cell-based.
Another test concerns SW-620. Briefly: Cytotoxicity against human SW620 cells. The test is classed as functional, cell-based.
Another test deals with U-251. The test is described as follows: Cytotoxicity against human U251 cells. It is filed as functional, cell-based.
A further test concerns DLD-1. The test is described as follows: Cytotoxicity against human DLD1 cells. It is filed as functional, cell-based.
A further test deals with NCI-H522. Briefly: Cytotoxicity against human NCI-H522 cells. It is filed as functional, cell-based.

In brackets after ≈: the same amount, converted by molar mass. Activity calls are given as the source filed them. The rule behind the calls is not given here.

For the compound `CCCCCCCCCCCCCCCC(=O)OC[C@@]12O[C@@H]1[C@@H]1C(=O)[C@]3(C=C(C)[C@H](OC(=O)C(C)C(C)C)[C@@]3(O)[C@@H]2O)[C@H](C)C[C@]2(OC(=O)CCCCCCCCCCC)[C@H]1C2(C)C` (stereo not given in full) [KANSUIPHORIN B], the T/C result in the test with P388 [1] is given as “>=177%”.

A word on the IC50: it is the concentration that gives 50% inhibition. Lower therefore signals higher potency. In the case of `CCCCCCCCCCCCCCCC(=O)OCC1=C[C@@H]2C(=O)[C@]3(C=C(C)[C@H](OC(=O)C(C)C(C)C)[C@@]3(O)[C@@H]1O)[C@H](C)C[C@]1(OC(=O)CCCCCCCCCCC)[C@H]2C1(C)C` (stereo not given in full) [KANSUIPHORIN A], the IC50 with A704 was determined as 0.03 µg/mL (≈ 0.034 µM); in the test on HOP-62, 0.06 µg/mL (≈ 0.0679 µM); in the test on A498 it was 0.02 µg/mL (≈ 0.0226 µM); with K562, 0.03 µg/mL (≈ 0.034 µM); in the test with MOLT-4 it was 0.13 µg/mL (≈ 0.147 µM); in the test on SK-MEL-5, 0.14 µg/mL (≈ 0.158 µM). Besides, the IC50 was 0.05 µg/mL (≈ 0.0566 µM) in the test with RPMI-7951; 0.03 µg/mL (≈ 0.034 µM) with HL-60(TB); 0.07 µg/mL (≈ 0.0792 µM) with SN12K1; 0.32 µg/mL (≈ 0.362 µM) in the test on Malme-3M; 0.33 µg/mL (≈ 0.374 µM) in [4]; 0.08 µg/mL (≈ 0.0906 µM) in the test on SW-620. Further, the outcome with P388 [2], with NCI-H69, in the test on SK-MEL-2, in the test on OVCAR-5, with OVCAR-8 and with HCC 2998 was inactive. Besides, the result in the test on MCF7, with NCI-H82, in the test on SNB-75, with NCI-H146, with SNB44 and in the test on NCI/ADR-RES was inactive. Besides, the result in the test with UO-31, in the test on NCI-H524, with H125, with SNB-19, in the test with NCI-H23 and in the test with EKVX was inactive. In addition, the outcome with U-251, in the test with DLD-1 and with NCI-H522 was inactive. Also, in the test on P388 [3], the T/C result was “>=176%”.
